In ChEMBL document CHEMBL1157417, “Synthetic and pharmacological studies on new simplified analogues of the potent actin-targeting Jaspamide” (Bioorg Med Chem, 2008):
Calls of active or inactive are those of the source. No cut-off for these calls is given here.

What was measured:
Type in all cases: functional, cell-based
[1] = system: A498; experiment: Effect on morphology in human A498 cells assessed as cell aberration at 100 umol after 16 hrs by microfilament immunofluorescence assay
In short: (§1)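 A-498 cells grown to near-confluency on glass coverslips, then exposed 16 h. Cytochalasin B served as the microfilament-depolymerising positive control. Microfilaments stained with monoclonal anti-actin and microtubules with monoclonal anti-β-tubulin, both visualised with fluorescein-conjugated anti-mouse IgG. Scored for binucleation and other cellular aberration.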

[2] = system: A498; experiment: Cytotoxicity against human A498 cells after 48 hrs by SRB binding assay; details: A498, 48 h
In short: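 A498 kidney adenocarcinoma cells kept in R-MEM with 10% FBS and 50 µg/mL gentamycin, 37 °C, 5% CO2. Seeded at about 15% confluency and left 24 h to attach. Treated in triplicate with varying concentrations for 48 h. Survival read by sulforhodamine B binding as a percentage of control cultures.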

[3] = system: A498; experiment: Effect on morphology in human A498 cells assessed as appearance of binucleated cells after 16 hrs by microfilament immunofluorescence assay; in short: as §1

In the case of `CC1/C=C/CCCOC(=O)C[C@H](c2ccccc2)NC(=O)[C@@H](Cc2c[nH]c3ccccc23)NC(=O)[C@H](C)NC(=O)C1` (stereo not given in full), the Activity [1] is reported as “inactive” and the IC50 [2] is reported as 25 µM.

For `C[C@@H]1NC(=O)CCNC(=O)CCCNC(=O)C[C@H](c2ccccc2)NC(=O)[C@@H](Cc2c[nH]c3ccccc23)NC1=O`, the Activity [1] was “inactive”.

`C=C1[C@@H](C)[C@H]2[C@H](Cc3ccccc3)NC(=O)[C@]23OC(=O)/C=C/[C@H](O)CCC[C@@H](C)C/C=C/[C@H]3[C@@H]1O` was tested, and the Activity [3] was “Active”.

For `C[C@@H]1NC(=O)CCNC(=O)CCCNC(=O)CCNC(=O)[C@@H](Cc2c[nH]c3ccccc23)NC1=O`, the Activity [1] was “inactive”.

With `C[C@@H]1NC(=O)CC/C=C/CCCOC(=O)C[C@H](c2ccccc2)NC(=O)[C@@H](Cc2c[nH]c3ccccc23)NC1=O` the Activity [1] was “inactive” and the IC50 [2] was 25 µM.

With `C[C@@H]1NC(=O)CCCCCCCNC(=O)C[C@H](c2ccccc2)NC(=O)[C@@H](Cc2c[nH]c3ccccc23)NC1=O` the Activity [1] was “inactive”.

In the case of `COc1ccc([C@H]2CC(=O)NCCCC(=O)NCCC(=O)N[C@@H](C)C(=O)N[C@H](Cc3c[nH]c4ccccc34)C(=O)N2)cc1`, the Activity [1] is reported as “inactive”.

`C[C@@H]1NC(=O)CC/C=C/CCCOC(=O)CCNC(=O)[C@@H](Cc2c[nH]c3ccccc23)NC1=O` was tested, and the Activity [1] was “inactive”.
